The results in this text go back to ChEMBL document CHEMBL1250458, “Targeting the ICB2 site of the topoisomerase IIalpha promoter with a formamido-pyrrole-imidazole-pyrrole H-pin polyamide” (Bioorg Med Chem, 2010).

By ΔTm is commonly meant the change in melting temperature against a reference sample. For orientation: IC50 means the concentration needed to halve the response being measured. A lower IC50 goes with greater potency.

Each structure is given as a SMILES string. Activity calls are given as the source filed them. The rule behind the calls is not given here.

Assay [1] concerns Nucleic Acid. The experiment in a line: Binding affinity to ICB2 site of topoisomerase 2alpha cognate sequence ATCGAT at 2 uM after 30 mins by DNase I footprinting assay. The class given is nucleic-acid assay. Summed up: (§1)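 DNase I footprinting on a PCR-made radiolabeled 131-bp fragment. The fragment was incubated 30 min at room temperature with drug in TN buffer (10 mM Tris, 10 mM NaCl, pH 7). It was then cleaved 3 min with 0.02 U DNase I in buffer containing Mg2+/Mn2+ (pH 8.0) and stopped on dry ice. Products were resolved on a denaturing 10% polyacrylamide urea gel.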

Assay [2] concerns Nucleic Acid. The assay is described as follows: Binding affinity to ICB2 site of topoisomerase 2alpha cognate sequence ATCGAT at 1 uM after 30 mins by DNase I footprinting assay. The class given is nucleic-acid assay. Summed up:
as §1

For assay [3], the system named is Nucleic Acid. The assay is described as follows: Inhibition of nuclear factor Y binding to ICB2 site of topoisomerase 2alpha cognate sequence TACGAT in mouse NIH/3T3 cells at > 3 uM treated after addition of probe by electrophoretic mobility shift assay. The class given is cell-based. To be noted: NIH3T3.
Assay [4] deals with Nucleic Acid. The assay is described as follows: Binding affinity to ICB2 site of topoisomerase 2alpha cognate sequence ATCGAT assessed as change in melting temperature at 3 uM by thermal denaturation. The class given is nucleic-acid assay. Summed up: (§2)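 Thermal melting by UV spectrophotometry: DNA hairpin 1 µM with compound 3 µM in PO40 buffer (10 mM phosphate, 12.5 mM Na+, 1 mM EDTA, pH 6.2). ΔTm taken as the difference in Tm between ligand-bound and free DNA.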

Assay [5] concerns Nucleic Acid. The experiment in a line: Binding affinity to ICB2 site of topoisomerase 2alpha cognate sequence TACGAT assessed as change in melting temperature at 3 uM by thermal denaturation. The class given is nucleic-acid assay. Summed up: as §2
For assay [6], the system named is Nucleic Acid. The assay is described as follows: Binding affinity to biotinylated ICB2 site of topoisomerase 2alpha cognate sequence ATCGAT by surface plasmon resonance assay. The class given is nucleic-acid assay. Summed up:
(§3)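 SPR at 25 °C with biotinylated DNA hairpins immobilized on a chip, in cacodylic acid buffer pH 6.25 with 0.1 M NaCl. Compound injected at a range of concentrations (up to 4 µM) at 25 µL/min with 400 s dissociation; surface regenerated with glycine pH 2.5. Keq derived from steady-state fits.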
In general terms: SPR reads the build-up and loss of mass on a sensor chip optically.

Another assay has as its system B16. The assay is described as follows: Cytotoxicity against mouse B16 cells after 72 hrs by MTT assay. To be noted: B16, 72 h. The class given is cell-based. Summed up:
(§4)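 Cells exposed to a compound concentration gradient for 72 h, then MTT added and developed 4 h. Absorbance read; IC50 taken as the concentration giving 50% growth inhibition versus untreated control.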
On the technique in general: Tetrazolium dyes change colour on reduction, which living cells bring about.

Assay [7] deals with Nucleic Acid. The experiment in a line: Binding affinity to ICB2 site of topoisomerase 2alpha cognate sequence ATCGAT by isothermal titration microcalorimetry. The class given is nucleic-acid assay. Summed up:
(§5)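 ITC at 25 °C in PO45 buffer. Compound (100 µM) titrated into 2 µM DNA as 50 injections every 240 s after a 300 s delay. A linear fit was subtracted from the integrated heats to remove non-specific heat, giving ΔH.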
A general note: ITC needs no label: the signal is the heat of the interaction.

For assay [8], the system named is Nucleic Acid. The assay is described as follows: Binding affinity to ICB2 site of topoisomerase 2alpha cognate sequence ATCGAT at 6 molar equivalent concentration by circular dichroism spectra analysis. The class given is nucleic-acid assay. Summed up:
(§6)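 CD spectra recorded in a 1 mm cuvette with 2.4 nm bandpass, integration time set as a function of PMT high volts. PO45 buffer (10 mM phosphate, 50 mM Na+, 1 mM EDTA, pH 6.2); run in duplicate.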

For assay [9], the system named is Nucleic Acid. The assay is described as follows: Binding affinity to ICB2 site of topoisomerase 2alpha non-cognate AAATTT assessed as change in melting temperature at 3 uM by thermal denaturation. The class given is nucleic-acid assay. Summed up: as §2
A further assay relates to L1210. The assay is described as follows: Cytotoxicity against mouse L1210 cells after 72 hrs by MTT assay. The class given is cell-based. To be noted: L1210, 72 h. Summed up: as §4
Assay [10] has as its system Nucleic Acid. The experiment in a line: Inhibition of nuclear factor Y binding to ICB2 site of topoisomerase 2alpha cognate sequence TACGAT in mouse NIH/3T3 cells at > 3 uM preincubated for 1 hr by electrophoretic mobility shift assay. To be noted: NIH3T3. The class given is cell-based.
The subject of assay [11] is Nucleic Acid. The assay is described as follows: Binding affinity to ICB2 site of topoisomerase 2alpha non-cognate AAATTT by isothermal titration microcalorimetry. The class given is nucleic-acid assay. Summed up:
as §5

Assay [12] relates to Nucleic Acid. The experiment in a line: Binding affinity to ICB2 site of topoisomerase 2alpha cognate sequence TACGAT by isothermal titration microcalorimetry. The class given is nucleic-acid assay. Summed up:
as §5

Assay [13] has as its system Nucleic Acid. The experiment in a line: Binding affinity to biotin labeled ICB2 site of topoisomerase 2alpha non-cognate AAATTT by surface plasmon resonance assay. The class given is nucleic-acid assay. Summed up:
as §3

Assay [14] deals with Nucleic Acid. The assay is described as follows: Binding affinity to ICB2 site of topoisomerase 2alpha cognate sequence TACGAT by circular dichroism spectra analysis. The class given is nucleic-acid assay. Summed up: as §6
The next assay concerns NIH3T3. The assay is described as follows: Inhibition of topoisomerase 2alpha expression in mouse NIH/3T3 cells up to 80 uM after 4 to 24 hrs by Western blotting. The class given is functional, cell-based. Summed up: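 NIH 3T3 cells held at confluence for 96 h, then treated with compound (40 and 80 µM) for 6 and 24 h. Nuclear extract (50 µg) immunoblotted with polyclonal topoIIα antibody (1:1000), detected by ECL. Lamin A/C used as loading control.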

Consider `CN(C)CCCNC(=O)c1cc(NC(=O)c2nc(NC(=O)c3cc(NC=O)cn3C)cn2C)cn1C`, for which, in the assay on Nucleic Acid [1], the result was Active. In the assay on Nucleic Acid [2], the outcome was inactive.

In the case of `CN(C)CCCNC(=O)c1cc(NC(=O)c2nc(NC(=O)c3cc(NC=O)cn3CCOCCOCCn3cc(NC=O)cc3C(=O)Nc3cn(C)c(C(=O)Nc4cc(C(=O)NCCCN(C)C)n(C)c4)n3)cn2C)cn1C`, the outcome in the assay on Nucleic Acid [3], in the assay with Nucleic Acid [1], in the assay on Nucleic Acid [7], with Nucleic Acid [8], in the assay on Nucleic Acid [2] and in the assay on Nucleic Acid [10] was Active. The result with Nucleic Acid [12] and in the assay with Nucleic Acid [14] was Active. The ΔTm in the assay on Nucleic Acid [4] was found to be 6 °C; in the assay with Nucleic Acid [5], 3 °C; with Nucleic Acid [9], 4 °C. Besides, in the assay on Nucleic Acid [6], the Ke was 5 ×10⁵ /M. Further, the IC50 in the assay on B16 and with L1210 was > 100 µM in each case. Further, the outcome in the assay on Nucleic Acid [11] and in the assay on NIH3T3 was inactive. The Ke result with Nucleic Acid [13] was “inactive”.
